Data published in ChEMBL document CHEMBL1122328, “Hypolipidemic activity of phthalimide derivatives. 2. N-phenylphthalimide and derivatives” (1983).

Experiments:
[1] = test system: Mus musculus; assay: In vitro effect on CF1 male mouse on HMGCoA reductase after 16 days at a dose of 10 (mg/kg)/day; assay type: functional
Summary of the method: (§1)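 In vivo enzyme study. CF₁ male mice were dosed ip for 16 days in 1% CMC, and liver was homogenised to 10% in 0.25 M sucrose with 0.001 M EDTA. Enzymes assayed: acetyl-CoA synthetase as hydroxamate at 540 nm after 30 min at 37 °C; HMG CoA reductase with [1-¹⁴C]acetate in 9000g supernatant for 60 min at 37 °C; fatty acid synthetase with [2-¹⁴C]malonyl-CoA; acyltransferase with [³H]glycerol 3-phosphate and microsomes for 10 min; phosphatidate phosphohydrolase as released phosphate at 820 nm after 30 min. N = 6; reported as % control.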

[2] = test system: Mus musculus; assay: In vitro effect on CF1 male mouse on Fatty acid synthetase after 16 days at a dose of 20 (mg/kg)/day; assay type: functional; summary of the method: as §1
[3] = test system: Mus musculus; assay: Effect on phospholipids from CF1 male mice after 16 days at a dose of 10 (mg/kg/day); assay type: functional
Summary of the method: (§2)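 Dosing was ip in CF₁ male mice (~25 g) for 16 days, with compound suspended in 1% carboxymethylcellulose. Liver was then taken and homogenised to 10% in 0.25 M sucrose with 0.001 M EDTA. Lipid was extracted from a 2 mL aliquot by the Folch and Bligh–Dyer methods and total mg of lipid was weighed. Cholesterol (Liebermann–Burchard), triglycerides (kit), neutral lipids and phospholipids were then measured; N = 6; reported as % of vehicle control.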

[4] = test system: Mus musculus; assay: In vitro effect on CF1 male mouse onAc-CoA carboxylase after 16 days at a dose of 40 (mg/kg)/day; assay type: functional; conditions: in the assay text read “In vivo” for “In vitro”
Summary of the method: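 Mice (CF1 males) given agent ip daily for 16 days in 1% carboxymethylcellulose; liver 10% homogenate in 0.25 M sucrose + 0.001 M EDTA. Acetyl-CoA carboxylase first polymerized 30 min at 37 °C, then incubated 30 min at 37 °C with sodium [14C]bicarbonate (41.0 mCi/mmol); incorporated label counted. Activity as % of vehicle control; N = 6.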

[5] = test system: Rattus norvegicus; assay: Effect on very low density Triglycerides Holtzman rats after 14 days administration; assay type: functional
Summary of the method: (§3)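 Holtzman male rats (~400 g) received drug at 20 (mg/kg)/day for 14 days. On day 14, blood was collected from the abdominal aorta and serum was separated by centrifugation at 3500 rpm. Lipid content of the lipoprotein fractions was then determined.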

[6] = test system: Rattus norvegicus; assay: Effect on Chylomicrons of Phospholipids Holtzman rats after 14 days administration; assay type: functional
Summary of the method: (§4)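 Holtzman male rats (~400 g) given drug at 20 (mg/kg)/day for 14 days; on day 14 blood taken from the abdominal aorta and serum separated by centrifugation at 3500 rpm; lipid and protein content of the lipoprotein fractions measured.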

[7] = test system: Mus musculus; assay: In vitro effect on CF1 male mouse on acyltransferase after 16 days at a dose of 20 (mg/kg)/day; assay type: functional; summary of the method: as §1
[8] = test system: Mus musculus; assay: Effect on neutral lipids from CF1 male mice after 16 days at a dose of 40 (mg/kg/day); assay type: functional; summary of the method: as §2
[9] = test system: Mus musculus; assay: Effect on Serum cholesterol levels on CF1 male mice at a dose of 50 (mg/kg)/day after 16 days; assay type: functional
Summary of the method: (§5)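 CF1 male mice (~25 g), drug suspended in 1% carboxymethylcellulose in water, given ip daily for 16 days; n = 6; vehicle control. Tail-vein blood on days 9 and 16, serum cholesterol by modified Liebermann–Burchard reaction; day-14 serum triglyceride by commercial kit; expressed as % control.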

[10] = test system: Rattus norvegicus; assay: Effect on Chylomicrons of neutral lipids Holtzman rats after 14 days administration; assay type: functional; summary of the method: as §4
[11] = test system: Mus musculus; assay: In vitro effect on CF1 male mouse on Fatty acid synthetase after 16 days at a dose of 40 (mg/kg)/day; assay type: functional; summary of the method: as §1
[12] = test system: Rattus norvegicus; assay: Effect on high density cholesterol Holtzman rats after 14 days administration; assay type: functional; summary of the method: as §4
[13] = test system: Rattus norvegicus; assay: Effect on low density neutral lipids Holtzman rats after 14 days administration; assay type: functional; summary of the method: as §4
[14] = test system: Mus musculus; assay: Effect on mg of lipid from CF1 male mice after 16 days at a dose of 20 (mg/kg/day); assay type: functional
Summary of the method: (§6)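 CF1 male mice dosed ip for 16 days at 10–60 (mg/kg)/day; liver taken and 10% homogenate made in 0.25 M sucrose + 0.001 M EDTA; aliquot extracted by Folch and Bligh–Dyer methods, mg lipid weighed, cholesterol measured by Liebermann–Burchard method; n = 6; % of 1% CMC control.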

[15] = test system: Mus musculus; assay: Effect on Serum cholesterol levels on CF1 male mice at a dose of 25 (mg/kg)/day after 16 days; assay type: functional; summary of the method: as §5
[16] = test system: Mus musculus; assay: In vitro effect on CF1 male mouse on HMGCoA reductase after 16 days at a dose of 20 (mg/kg)/day; assay type: functional; summary of the method: as §1
[17] = test system: Mus musculus; assay: Effect on phospholipids from CF1 male mice after 16 days at a dose of 40 (mg/kg/day); assay type: functional; summary of the method: as §2
[18] = test system: Rattus norvegicus; assay: Effect on Serum cholesterol levels on Holtzman rats at a dose of 20 (mg/kg)/day after 16 days; assay type: functional
Summary of the method: (§7)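 Holtzman male rats (~200 g) dosed orally by intubation needle daily for 16 days, drug suspended in 1% carboxymethylcellulose; n = 6; vehicle control. Tail-vein serum cholesterol on days 9 and 16 by modified Liebermann–Burchard reaction; day-14 serum triglyceride by commercial kit; % control.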

[19] = test system: Mus musculus; assay: Effect on phospholipids from CF1 male mice after 16 days at a dose of 20 (mg/kg/day); assay type: functional; summary of the method: as §2
[20] = test system: Mus musculus; assay: Effect on cholesterol from CF1 male mice after 16 days at a dose of 20 (mg/kg/day); assay type: functional; summary of the method: as §6
[21] = test system: Mus musculus; assay: Effect on Serum cholesterol levels on CF1 male mice at a dose of 50 (mg/kg)/day after 9 days; assay type: functional; summary of the method: as §5
[22] = test system: Mus musculus; assay: Effect on Serum triglceride levels on CF1 male mice at a dose of 20 (mg/kg)/day after 14 days; assay type: functional; summary of the method: as §5
[23] = test system: Mus musculus; assay: In vivo effect on CF1 male mouse on Lipid content after 16 days at a dose of 20 (mg/kg)/day
[24] = test system: Mus musculus; assay: Effect on triglycerides from CF1 male mice after 16 days at a dose of 10 (mg/kg/day); assay type: functional; summary of the method: as §2
[25] = test system: Rattus norvegicus; assay: Effect on neutral lipids Holtzman rats after 14 days administration; assay type: functional
[26] = test system: Rattus norvegicus; assay: Effect on very low density Phospholipids Holtzman rats after 14 days administration; assay type: functional; summary of the method: as §3
[27] = test system: Rattus norvegicus; assay: Effect on high density Triglycerides Holtzman rats after 14 days administration; assay type: functional; summary of the method: as §4
[28] = test system: Rattus norvegicus; assay: Effect on Serum cholesterol levels on Holtzman rats at a dose of 30 (mg/kg)/day after 9 days; assay type: functional; summary of the method: as §7
[29] = test system: Mus musculus; assay: In vivo effect on CF1 male mouse on Lipid content after 16 days at a dose of 40 (mg/kg)/day
[30] = test system: Mus musculus; assay: In vitro effect on CF1 male mouse on Ac-CoA synthetase after 16 days at a dose of 20 (mg/kg)/day; assay type: functional; summary of the method: as §1
[31] = test system: Mus musculus; assay: In vitro effect on CF1 male mouse on phosphatidate phosphohydrolase after 16 days at a dose of 10 (mg/kg)/day; assay type: functional; summary of the method: as §1
[32] = test system: Rattus norvegicus; assay: Effect on Serum triglceride levels on Holtzman rats at a dose of 30 (mg/kg)/day after 14 days; assay type: functional; summary of the method: as §7

CC(=O)c1ccccc1N1C(=O)c2ccccc2C1=O was tested, and the Control [1] was 98%, the Control [2] was 97% and the Control [3] was 90%. For the same compound, the Control [4] was 48%, the Control [5] was 46% and the Control [6] was 171%. For the same compound, the Control [7] was 41%, the Control [8] was 62% and the Control [9] was 29%. The Control [10] was 50%, the Control [11] was 94% and the Control [12] was 52%. The Control [13] was 49%, the Control [14] was 85% and the Control [15] was 38%. The Control [16] was 81%, the Control [17] was 143% and the Control [18] was 56%. The Control [19] was 163%, the Control [20] was 73% and the Control [21] was 68%. For the same compound, the Control [22] was 56%, the Control [23] was 85% and the Control [24] was 46%. The Control [25] was 55%, the Control [26] was 359% and the Control [27] was 63%. It also gave a Control [28] of 76%, a Control [29] of 80% and a Control [30] of 46%. The Control [31] was 85% and the Control [32] was 75%.
